Values after ≈ are worked out from the molar mass of the structure shown.

From ChEMBL document CHEMBL1158283, “Four new bioactive manzamine-type alkaloids from the Philippine marine sponge Xestospongia ashmorica” (1996) come the findings set out here.

What all share (assay type): functional
For one test, the system named is Staphylococcus aureus. The experiment in a line: Antibacterial activity against Staphylococcus aureus ATCC 25923 at 100 ug after 24 hrs by agar plate diffusion assay. The following applies: ATCC 25923, 24 h, read-out: IZ. In outline: (§1)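 Sterile susceptibility disks (5 mm diameter) loaded with 100 μg compound, placed on agar plates seeded with test bacterium (B. subtilis 168, S. aureus ATCC 25923, E. coli ATCC 25922); plates incubated 24 h at 37 °C, then inhibition zone diameter read.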

Another test deals with Bacillus subtilis. Nature of the test: Antibacterial activity against Bacillus subtilis 168 at 100 ug after 24 hrs by agar plate diffusion assay. The note with it: Bacillus subtilis, 168, 24 h; read-out: IZ. In outline: as §1
The test system of test [1] is Spodoptera littoralis. Nature of the test: Insecticidal activity against Spodoptera littoralis neonate larvae assessed as inhibition of larval growth at 132 ppm administered with artificial diet after 6 days by chronic feeding experiment relative to control. The following applies: 144 h. Summed up:
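Neonate S. littoralis larvae (n = 20) from a laboratory colony, fed artificial diet spiked at 132 ppm for 6 days; survival and weight of surviving larvae recorded and expressed as growth inhibition versus untreated controls.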

The subject of the next test is L5178Y. The experiment in a line: Cytotoxicity against mouse L5178Y cells after 72 hrs by MTT assay. The note with it: read-out: ED50 (the source's name). In outline:
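L5178y mouse lymphoma cells in Eagle's MEM plus 10% horse serum, roller tube culture; cultures started at 5×1000 cells/mL, exposed to 0.3–20 μg/mL, incubated 72 h at 37 °C. Growth assessed by MTT assay and by cell counting; ED50 reported in μg/mL.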
A general note: Tetrazolium assays rely on reduction of a dye to a coloured formazan, in cell work by metabolically active cells.

The test system of test [2] is Spodoptera littoralis. Nature of the test: Insecticidal activity against Spodoptera littoralis neonate larvae assessed as inhibition of larval growth drug administered with artificial diet after 6 days by chronic feeding experiment. Summed up:
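Dose-response feeding assay: neonate S. littoralis larvae (n = 20) held 6 days on artificial diet spiked at 26–132 ppm; survival and surviving-larva weights compared with controls, ED50 (ppm) derived by probit analysis of the dose-response curve.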

Take `O[C@]12C=C(c3nccc4c3[nH]c3ccccc34)[C@@H]3CCN(CCCC/C=C\CC1)C[C@@]31C[C@@H]3/C=C\CCCCN3[C@H]12` [MANZAMINE A]: the zone of inhibition at 100 µg/disc in the test with Staphylococcus aureus and in the test with Bacillus subtilis was 7 mm throughout. Also, the inhibition at 132 ppm in the test with Spodoptera littoralis [1] is 80%. Moreover, in the test with L5178Y, the EC50 amounted to 1.8 mg/L (≈ 3.28 µM). In addition, in the test on Spodoptera littoralis [2], the ED50 is 35 ppm.
As to `O[C@]12C=C(c3nccc4c3[nH]c3ccccc34)C3CCN(CCCC/C=C\CC1)C[C@@]31C[C@]34CC[C@H](CCCN3[C@H]12)O4` (some centres undefined) [6-Deoxymanzamine X], the inhibition at 132 ppm with Spodoptera littoralis [1] was 18.5%. In addition, in the test on L5178Y, the EC50 was 1.8 mg/L (≈ 3.19 µM).
On to `O=C1CCCN2[C@@H](CC1)C[C@]13CN4CCCC/C=C\CC[C@](O)(C=C(c5nccc6c5[nH]c5ccccc56)C1CC4)[C@H]23` (some centres undefined) [MANZAMINE E], for which the inhibition at 132 ppm in the test on Spodoptera littoralis [1] was 0%. Also, in the test with L5178Y, the EC50 was 6.6 mg/L (≈ 11.7 µM).
On to `O[C@]12C=C(c3nccc4c3[nH]c3ccccc34)[C@@H]3CCN(CCCC/C=C\CC1)C[C@@]31CC/C=C\CCCCN[C@H]12` [MANZAMINE J], for which the inhibition at 132 ppm in the test on Spodoptera littoralis [1] is 2%. The EC50 in the test with L5178Y worked out at 25 mg/L (≈ 45.4 µM).
Regarding `[O-][N+]1=C(C2=C[C@@]3(O)CC/C=C\CCCCN4CC[C@@H]2[C@]2(C[C@@H]5/C=C\CCCCN5[C@H]23)C4)c2[nH]c3ccccc3c2CC1`, in the test on Spodoptera littoralis [1], the inhibition at 132 ppm was 26.4%. For the same molecule, the EC50 in the test on L5178Y was determined as 1.6 mg/L (≈ 2.82 µM).
For `[O-][n+]1ccc2c([nH]c3ccccc32)c1C1=C[C@@]2(O)CC/C=C\CCCCN3CC[C@@H]1[C@]1(C[C@@H]4/C=C\CCCCN4[C@H]12)C3`, in that order: 9.5% and 1.6 mg/L (≈ 2.83 µM).
In the case of `O=C1CCCN2[C@@H](CC1)C[C@]13CN4CCCC/C=C\CC[C@](O)(C=C(c5nccc6c5[nH]c5c(O)cccc56)C1CC4)[C@H]23` (some centres undefined) [MANZAMINE F], the inhibition at 132 ppm in the test on Spodoptera littoralis [1] came out at 50.6%. The EC50 with L5178Y was 2.3 mg/L (≈ 3.96 µM).
In the case of `[O-][n+]1ccc2c([nH]c3ccccc32)c1C1=C[C@@]2(O)CC/C=C\CCCCN3CC[C@@H]1[C@]1(CC/C=C\CCCCN[C@H]12)C3`, the inhibition at 132 ppm in the test on Spodoptera littoralis [1] turned out to be 16.2%. Further, the EC50 with L5178Y came to 3.2 mg/L (≈ 5.65 µM).

One may read the inhibition as how much of the control response was suppressed.
